Experimental findings from PubChem BioAssay are described below.

Activity calls are given as the source filed them.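 Rule for the calls, unless noted: active = GFP response above 150% of the DMSO level; inconclusive = fewer than 70 events counted for a yeast strain; inactive = the rest.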

The nature of experiment [1]: hit retest on RPL19A-GFP reporter strain – cell-based, S. cerevisiae, flow cytometry, cherry picks, mother/daughter gates, confirmation (AID 2270;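 active = GFP response below 50% of the DMSO control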). Particulars: 3 h, at 10 µM, stronger effect = lower value, 100 = same GFP as DMSO wells. In general terms: Flow cytometry measures light scatter and fluorescence of single cells or particles in a stream.
Experiment [2] in a line: yeast TOR pathway reporter LAP4-GFP change – cell-based, cherry picks, flow cytometry, mother/daughter gates, confirmation (AID 2271;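 active = GFP response above 150% of the DMSO control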;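 note: ratio of sample to DMSO plate mean so 100% equals DMSO level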). Particulars: S. cerevisiae LAP4-GFP strain, 3 h, at 10 µM, stronger effect = higher value, 100 means same as DMSO control. A digest of the protocol:
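System: Alexa 633-stained baker's yeast GFP-fusion strain / Medium: synthetic complete (SC) yeast growth medium / Doses: compound at 10 µM, single point / Times: 3 h treatment at 30 °C with rotation / Detection: HT flow cytometry, GFP fluorescence channel / Benchmarks: DMSO-only negative wells, rapamycin 400 ng/mL positive wells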

The nature of experiment [3]: TOR pathway reporter MEP2-GFP, retest of hits – S. cerevisiae, flow cytometry GFP, cherry picks, confirmation (AID 2272;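 active = GFP response above 150% of the DMSO control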;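 note: ratio of well signal to plate DMSO mean so 100% equals DMSO level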). Particulars: S. cerevisiae MEP2-GFP strain, 3 h, at 10 µM, stronger effect = higher value.
A short description of experiment [4]: yeast AGP1-GFP fluorescence change, single-dose – cell-based, flow cytometry, S. cerevisiae, cherry picks, confirmation (AID 2273).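 Note: median GFP channel fluorescence over the whole cell population gate.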 To be noted: S. cerevisiae AGP1-GFP strain, 3 h, at 10 µM.
The nature of experiment [5]: TOR pathway CIT2 reporter hit retest – S. cerevisiae, GFP fusion, cherry picks, mother/daughter gates, confirmation (AID 2274). Particulars: S. cerevisiae CIT2-GFP strain, flow cytometry, 3 h, at 10 µM, stronger effect = higher value.
[6] abbreviates: measured here: daughter cell gate.
Where [7] appears, read: measured here: mother cell gate.
[8] abbreviates: measured here: daughter cell gate response.
Where [9] appears, read: measured here: mother cell gate response.

As to `Cc1cc(C)c(S(=O)(=O)NCC23C=CC(O2)C2C(=O)N(c4ccccc4)C(=O)C23)c(C)c1` (configuration not stated), the GFP response vs DMSO in experiment [1] is 102% (inactive); in experiment [1] (setting [6]) it was 103%; in experiment [1] (setting [7]), 103%; in experiment [3] it was 102% (inactive). The GFP response relative to DMSO in experiment [2] is 105% (inactive); in experiment [2] (setting [8]) it was 105%; in experiment [2] (setting [9]), 108%. The GFP response, % of DMSO in experiment [4] was 100% (inactive); in experiment [5] it was 104% (inactive); in experiment [5] (setting [6]), 101%; in experiment [5] (setting [7]), 105%.
With `Cc1nnc(N2C(=O)c3cccc4cccc(c34)C2=O)s1`, the GFP response vs DMSO was 94.9% (inactive) in experiment [1], 93.3% in experiment [1] (setting [6]), 94.4% in experiment [1] (setting [7]) and 106% (inactive) in experiment [3]. The figures for the GFP response relative to DMSO in experiment [2], in experiment [2] (setting [8]) and in experiment [2] (setting [9]) were 96.5% (inactive), 94.4% and 96.4%, respectively. The GFP response, % of DMSO in experiment [4] is 100% (inactive); in experiment [5], 101% (inactive); in experiment [5] (setting [6]), 101%; in experiment [5] (setting [7]) it was 102%.
Take `COCCNC(=O)/C(C#N)=C/c1c(N2CC(C)OC(C)C2)nc2ccccn2c1=O` (configuration not stated): the GFP response vs DMSO is 100% (inactive) in experiment [1], 98.6% in experiment [1] (setting [6]), 100% in experiment [1] (setting [7]) and 103% (inactive) in experiment [3]. Further, the values for the GFP response relative to DMSO in experiment [2], in experiment [2] (setting [8]) and in experiment [2] (setting [9]) were 98.2% (inactive), 95.9% and 97.3%, respectively. Moreover, the GFP response, % of DMSO in experiment [4] is 98.8% (inactive); in experiment [5], 102% (inactive); in experiment [5] (setting [6]), 101%; in experiment [5] (setting [7]), 101%.
Take `COc1ccc(N/N=C(\C#N)C(N)=O)cc1`: the GFP response vs DMSO in experiment [1] is 83.7% (inactive); in experiment [1] (setting [6]), 64.6%; in experiment [1] (setting [7]) it was 83.7%; in experiment [3], 141% (inactive). In addition, the GFP response relative to DMSO is 166% (active) in experiment [2], 136% in experiment [2] (setting [8]) and 185% in experiment [2] (setting [9]). Besides, the GFP response, % of DMSO was 125% (inactive) in experiment [4], 136% (inactive) in experiment [5], 114% in experiment [5] (setting [6]) and 135% in experiment [5] (setting [7]).
Consider `COc1ccc(OC)c(S(=O)(=O)ON2C(=O)c3ccccc3C2=O)c1`, for which the GFP response vs DMSO in experiment [1] was 105% (inactive); in experiment [1] (setting [6]), 98.3%; in experiment [1] (setting [7]) it was 93.8%; in experiment [3], 114% (inactive). Besides, the GFP response relative to DMSO is 156% (active) in experiment [2], 157% in experiment [2] (setting [8]) and 158% in experiment [2] (setting [9]). Moreover, the GFP response, % of DMSO was 96.9% (inactive) in experiment [4], 102% (inactive) in experiment [5], 119% in experiment [5] (setting [6]) and 87.5% in experiment [5] (setting [7]).
`C=CCn1c(=N)c(C#N)cc2c(=O)n3ccccc3nc21`: the GFP response vs DMSO in experiment [1] is 98% (inactive); in experiment [1] (setting [6]), 95.4%; in experiment [1] (setting [7]), 93%; in experiment [3], 105% (inactive). Moreover, the figures for the GFP response relative to DMSO in experiment [2], in experiment [2] (setting [8]) and in experiment [2] (setting [9]) were 99.2% (inactive), 99.2% and 98.3%, respectively. Also, the GFP response, % of DMSO was 100% (inactive) in experiment [4], 101% (inactive) in experiment [5], 97.2% in experiment [5] (setting [6]) and 87.8% in experiment [5] (setting [7]).
With `O=C(O)Cc1ccc2ccc3ccccc3c2c1`, the GFP response vs DMSO was 96.8% (inactive) in experiment [1], 92.8% in experiment [1] (setting [6]), 97.8% in experiment [1] (setting [7]) and 102% (inactive) in experiment [3]. Besides, the GFP response relative to DMSO is 106% (inactive) in experiment [2], 105% in experiment [2] (setting [8]) and 105% in experiment [2] (setting [9]). The GFP response, % of DMSO in experiment [4] is 96.1% (inactive); in experiment [5] it was 104% (inactive); in experiment [5] (setting [6]), 99.7%; in experiment [5] (setting [7]) it was 104%.
Regarding `O=S(=O)(c1ccc(NC(=S)N/N=C/c2cccc(Oc3ccccc3)c2)cc1)N1CCOCC1`, the GFP response vs DMSO in experiment [1] is 97.8% (inactive); in experiment [1] (setting [6]) it was 98.6%; in experiment [1] (setting [7]), 97.3%; in experiment [3], 105% (inactive). Also, the GFP response relative to DMSO in experiment [2] was 94.9% (inactive); in experiment [2] (setting [8]), 93.5%; in experiment [2] (setting [9]) it was 96.2%. In addition, the GFP response, % of DMSO in experiment [4] is 106% (inactive); in experiment [5] it was 102% (inactive); in experiment [5] (setting [6]) it was 103%; in experiment [5] (setting [7]), 103%.
Take `Cc1ccc(C(=O)N2c3ccccc3NC(=O)C2C)cc1` (configuration not stated): the GFP response vs DMSO in experiment [1] was 99.9% (inactive); in experiment [1] (setting [6]) it was 98.1%; in experiment [1] (setting [7]) it was 100%; in experiment [3], 100% (inactive). Moreover, the GFP response relative to DMSO in experiment [2] is 102% (inactive); in experiment [2] (setting [8]), 98.7%; in experiment [2] (setting [9]), 105%. The GFP response, % of DMSO is 100% (inactive) in experiment [4], 97.8% (inactive) in experiment [5], 94.8% in experiment [5] (setting [6]) and 98.7% in experiment [5] (setting [7]).
With `COc1ccc(C(=O)NNC(=S)NC(=O)/C=C/c2cccs2)cc1`, the GFP response vs DMSO in experiment [1] is 106% (inactive); in experiment [1] (setting [6]) it was 109%; in experiment [1] (setting [7]) it was 104%; in experiment [3], 120% (inactive). Moreover, the GFP response relative to DMSO in experiment [2] is 201% (active); in experiment [2] (setting [8]), 173%; in experiment [2] (setting [9]) it was 198%. Also, the GFP response, % of DMSO in experiment [4] was 121% (inactive); in experiment [5], 108% (inactive); in experiment [5] (setting [6]), 112%; in experiment [5] (setting [7]), 100%.
Consider `CS/C(N)=N/N=C/c1ccc2c(c1)OCO2`, for which the GFP response vs DMSO is 97.8% (inactive) in experiment [1], 98.9% in experiment [1] (setting [6]), 97.7% in experiment [1] (setting [7]) and 100% (inactive) in experiment [3]. Moreover, the GFP response relative to DMSO in experiment [2] is 106% (inactive); in experiment [2] (setting [8]) it was 102%; in experiment [2] (setting [9]) it was 108%. Further, the GFP response, % of DMSO in experiment [4] was 102% (inactive); in experiment [5], 103% (inactive); in experiment [5] (setting [6]), 103%; in experiment [5] (setting [7]) it was 102%.
In the case of `O=C(Nc1ccccc1C(=O)O)c1ccccc1`, the GFP response vs DMSO was 100% (inactive) in experiment [1], 99.8% in experiment [1] (setting [6]), 101% in experiment [1] (setting [7]) and 102% (inactive) in experiment [3]. Moreover, the GFP response relative to DMSO in experiment [2] was 100% (inactive); in experiment [2] (setting [8]) it was 102%; in experiment [2] (setting [9]) it was 97.5%. In addition, the GFP response, % of DMSO in experiment [4] is 98.9% (inactive); in experiment [5] it was 99.3% (inactive); in experiment [5] (setting [6]) it was 102%; in experiment [5] (setting [7]), 98%.
For the molecule `O=C(NC(=S)NNC(=O)c1cnccn1)c1ccc(Cl)cc1`, the GFP response vs DMSO in experiment [1] is 103% (inactive); in experiment [1] (setting [6]), 95%; in experiment [1] (setting [7]), 98.2%; in experiment [3], 114% (inactive). The GFP response relative to DMSO in experiment [2] was 279% (active); in experiment [2] (setting [8]), 241%; in experiment [2] (setting [9]) it was 260%. Besides, the GFP response, % of DMSO in experiment [4] was 95.7% (inactive); in experiment [5], 106% (inactive); in experiment [5] (setting [6]) it was 105%; in experiment [5] (setting [7]), 98.2%.
On to `O=C1CC(Sc2nnc(-c3ccccc3O)o2)C(=O)N1c1ccccc1` (configuration not stated), for which the GFP response vs DMSO in experiment [1] was 95.1% (inactive); in experiment [1] (setting [6]) it was 98.3%; in experiment [1] (setting [7]), 93.1%; in experiment [3], 101% (inactive). The GFP response relative to DMSO in experiment [2] was 104% (inactive); in experiment [2] (setting [8]), 101%; in experiment [2] (setting [9]) it was 105%. Moreover, the GFP response, % of DMSO was 104% (inactive) in experiment [4], 106% (inactive) in experiment [5], 103% in experiment [5] (setting [6]) and 106% in experiment [5] (setting [7]).
`Cn1ncc(S(=O)(=O)Cc2ccccc2)c(Cl)c1=O`: the GFP response vs DMSO in experiment [1] is 94.2% (inactive); in experiment [1] (setting [6]), 90.6%; in experiment [1] (setting [7]) it was 87.7%; in experiment [3] it was 100% (inactive). The GFP response relative to DMSO is 316% (active) in experiment [2], 160% in experiment [2] (setting [8]) and 319% in experiment [2] (setting [9]). Further, the GFP response, % of DMSO in experiment [4] was 79.1% (inactive); in experiment [5], 92.6% (inactive); in experiment [5] (setting [6]), 101%; in experiment [5] (setting [7]), 84.3%.
Take `CN(C)CCCNc1cc(C(C)(C)C)nc2c(-c3ccc(Cl)cc3)cnn12`: the GFP response vs DMSO in experiment [1] was 93.6% (inactive); in experiment [1] (setting [6]), 89%; in experiment [1] (setting [7]), 94.2%; in experiment [3], 114% (inactive). Further, the GFP response relative to DMSO in experiment [2] was 116% (inactive); in experiment [2] (setting [8]), 107%; in experiment [2] (setting [9]), 118%. In addition, the GFP response, % of DMSO in experiment [4] was 107% (inactive); in experiment [5], 93.1% (inactive); in experiment [5] (setting [6]), 94%; in experiment [5] (setting [7]), 92.6%.
Regarding `O=C(CSc1ccc(-c2ccccn2)nn1)N1CCCCC1`, the GFP response vs DMSO in experiment [1] is 99.9% (inactive); in experiment [1] (setting [6]) it was 100%; in experiment [1] (setting [7]) it was 99%; in experiment [3] it was 99.5% (inactive). Also, the GFP response relative to DMSO in experiment [2] was 101% (inactive); in experiment [2] (setting [8]), 101%; in experiment [2] (setting [9]), 101%. The GFP response, % of DMSO is 103% (inactive) in experiment [4], 99.3% (inactive) in experiment [5], 100% in experiment [5] (setting [6]) and 96.8% in experiment [5] (setting [7]).
